# Screens deposited in PubChem by several laboratories.
# CTSL1 counter: Fasciola hepatica cathepsin L1 inhibitors, primary screen, counter-screen for PFM18AAP inhibitor project, biochemical, QFRET, fluorogenic peptide substrate; 0.49% of 300,000 active; recombinant F. hepatica cathepsin L1, Z-Leu-Arg-MCA fluorescence; inhibition, % at 5.96 µM; AID 1906, 2009;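 active = inhibition above the mean of all tested compounds plus 3 SD, set per screening campaign, cut at about 17% in these data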;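 note: 0% = plate median of test compound wells and 100% = 1 µM Z-Phe-Ala-diazomethylketone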
# TDP2 inh: human TDP2 enzyme inhibitors, primary screen, biochemical, epi absorbance, recombinant enzyme | 0.34% of 370,000 active | inhibition, % at 12.8 µM | Tyrosyl-DNA phosphodiesterase 2 (Homo sapiens), O95551 | T5PNP hydrolysis, p-nitrophenol absorbance 415 nm;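 active = inhibition above the mean of all tested compounds plus 3 SD, set per campaign, cut at about 25% in these data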;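 note: 0% = DMSO with enzyme and 100% = buffer with substrate but no TDP2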
# Target sequence (O95551 whole entry, looked up): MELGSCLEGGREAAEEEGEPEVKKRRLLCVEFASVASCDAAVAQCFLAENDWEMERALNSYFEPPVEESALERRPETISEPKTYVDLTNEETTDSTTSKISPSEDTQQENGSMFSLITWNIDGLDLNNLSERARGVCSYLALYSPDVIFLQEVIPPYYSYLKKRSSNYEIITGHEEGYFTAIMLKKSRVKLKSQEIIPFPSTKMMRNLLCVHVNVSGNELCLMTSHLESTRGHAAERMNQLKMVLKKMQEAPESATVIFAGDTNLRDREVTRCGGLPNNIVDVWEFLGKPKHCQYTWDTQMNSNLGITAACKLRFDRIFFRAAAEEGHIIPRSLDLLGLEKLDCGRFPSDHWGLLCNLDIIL
#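 Material: recombinant human TDP2; quantity: TDP2 enzyme at 120 nM final; medium: Tris-HCl pH 7.5 with MgCl2; compound: single concentration, 12.8 µM nominal, with 1% DMSO; incubation: 2 h enzyme incubation at 37 °C; signal: epi absorbance; measure: percent inhibition; benchmarks: high control without enzyme, low control DMSO plus TDP2; repeats: singlicate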
# SUMO HTRF inh: inhibitors of in vitro SUMOylation cascade, primary screen, biochemical, HTRF, uHTS; SUMO-conjugating enzyme UBC9 (Homo sapiens), P63279; HTRF SUMOylation assay, SAE1/SAE2 + UBC9; inhibition, % at 35 µM; 0.36% of 290,000 active; AID 2006, 2009; in the data active = inhibition above about 50%, passing the limit was not always enough
# Target sequence (P63279 whole entry, looked up): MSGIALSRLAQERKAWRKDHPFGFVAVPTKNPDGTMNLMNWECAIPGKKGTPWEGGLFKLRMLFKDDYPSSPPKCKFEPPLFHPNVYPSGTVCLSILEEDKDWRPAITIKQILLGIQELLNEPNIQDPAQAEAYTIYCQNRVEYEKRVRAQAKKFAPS
# NSD2 HMT inh: NSD2 histone methyltransferase inhibitors, primary screen, biochemical, AlphaScreen, single concentration, set 2; Histone-lysine N-methyltransferase NSD2 (Homo sapiens), O96028; NSD2 peptide methylation, 120 min; inhibition, % at 12.5 µM; 0.54% of 310,000 active; AID 743445, 2014; in the data active = inhibition above about 50%
# TDP2 inh conf: human TDP2 enzyme inhibitors, retest, confirmation, biochemical, epi absorbance, recombinant enzyme. shares compounds with TDP2 inh. absorbance read-out. inhibition, % at 12.8 µM. 22% of 1,100 active. AID 743263, 2014; in the data active = inhibition above about 25%;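 note: 0% = vehicle with enzyme and 100% = no enzyme buffer only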
# An asterisk follows results filed as active; . = no result given. Hits are enriched below; roughly 1.2% of the tested compounds scored in any of these assays.
SMILES,CTSL1 counter,TDP2 inh,SUMO HTRF inh,NSD2 HMT inh,TDP2 inh conf
CC(C)c1ccc(-c2nc(N3CCCCC3)[nH]c(=O)c2C#N)cc1,0,9,-30,3,.
Cc1ccc(/C=C/C(=O)Nc2nccs2)o1,3,26*,6,2,1
CCOc1cc(/C=C2/C(=O)N(c3ccccc3)N=C2C)ccc1OC(=O)c1ccco1,-4,77*,71,8,29*
Cc1ccc2[nH]c(O)c(N=Nc3nc4ccccc4s3)c2c1,8,25*,-43,1,-18
COCCn1c(N)c(S(=O)(=O)c2cccs2)c2nc3ccccc3nc21,3,57*,30,-3,-6
COc1ccc(-c2cc(=O)[nH][nH]2)cc1OC,5,87*,8,6,17
COc1ccccc1/C=C/C(=O)OCC(=O)Nc1ccc(Cl)cn1,-15,29*,22,-3,-1
O=S(=O)(c1ccc(S(=O)(=O)N2CCC(O)CC2)cc1)N1CCCC1,-1,25*,-3,7,2
CCn1ccnc1CNCc1ccc(OCC(O)CN(C)Cc2ccccc2)cc1 (configuration not stated),-2,8,-2,-7,.
O=C(OCc1nnc(-c2ccccc2)o1)c1ccc([N+](=O)[O-])s1,.,32*,.,-1,37*
COc1ccc(/C=N/Nc2cc(OC)ncn2)cc1,5,-4,11,0,.
COc1ccccc1N1CCN(CCCCOc2c(OC)cccc2OC)CC1,-1,27*,-7,17,-5
COc1ccc(CNCCCC(=O)Nc2c(Cl)ccc(C)c2Cl)cc1OC,0,29*,-1,4,8
Cc1c(Cl)cnc(NC(=O)COC(=O)c2ccc([N+](=O)[O-])s2)c1Cl,59*,37*,15,18,22
c1cncc(CN2CCN(c3cc(-c4cnc5ccccc5c4)nc4ccnn34)CC2)c1,.,5,.,-2,.
CCNc1nnc(SCC(=O)N2c3ccccc3NC(=O)CC2C)s1 (configuration not stated),.,5,.,-1,.
CCNC(=S)NS(=O)(=O)c1ccc(Cl)cc1,0,37*,-8,-3,3
N#CCCn1cc(C(=O)N2CCOCC2)c(-c2ccc3c(c2)OCCO3)n1,4,25*,-3,22,-9
COc1cccc(-n2c(=O)c3ccccc3n3c(=S)[nH]nc23)c1,4,69*,20,3,3
O=C(c1cccnc1)N1CCN(Cc2ccc3ccccc3c2)CC1,3,31*,10,0,0
CCOC(=O)N1CCN(C2=C(NS(=O)(=O)c3ccc(NC(C)=O)cc3)C(=O)c3ccccc3C2=O)CC1,-2,28*,61,48,24
Cc1onc(-c2ccccc2)c1C(=O)N(CC(C)C)c1c(N)n(CC(C)C)c(=O)[nH]c1=O,.,-6,.,-1,.
O=C(c1cc(C2CC2)on1)N1CCCC(N2CCN(c3ccc(F)cc3)CC2)C1 (configuration not stated),5,6,-3,1,.
C#CCN1C(=O)[C@]2(OCCC=C[C@H]2C)c2cc(OC)ccc21,.,2,.,.,.
Cc1cc(Cl)c2oc(C(=O)N3CCN(C(=O)c4ccco4)CC3)c(C)c2c1,1,31*,10,11,-1
SMILES,CTSL1 counter,TDP2 inh,SUMO HTRF inh,NSD2 HMT inh,TDP2 inh conf
Cc1cccc(NC(=O)C(Cc2ccccc2)c2nn[nH]n2)c1C (configuration not stated),0,28*,-1,2,2
CC(CN1CCN(Cc2ccccc2)CC1)c1ccccc1 (configuration not stated),-5,26*,5,7,10
COCC(=O)N[C@H]1C=C[C@@H](CC(=O)NCc2ccccc2OC)O[C@@H]1CO,.,3,.,.,.
O=C(Nc1ccc(C(=O)c2ccccc2)cc1)c1ccc(F)cc1,.,.,.,1,.
Cc1[nH][nH]c(=O)c1C(c1c(C)[nH][nH]c1=O)c1cn(Cc2ccc(Cl)c(Cl)c2)c2ccccc12,10,44*,42,98*,27*
CC(C)(C)c1ccc(C(=O)NCCCNC(=O)c2ccco2)cc1,3,28*,14,-1,-9
Cc1ccc(-c2ccc(OC(=O)c3ccc(=O)[nH]c3)c(C)c2)cc1,-3,-1,3,-4,.
O=C1NC(=O)/C(=C/c2ccc(-c3cc(C(=O)O)ccc3Cl)o2)S1,1,32*,15,19,16
CC(C)(C)c1ccc(-c2nnc(SCC(=O)Nc3cccc4ccccc34)n2Cc2ccco2)cc1,.,-3,.,0,.
O=C(O)CC1S/C(=N/N=C/C=C/c2ccccc2)NC1=O (configuration not stated),12,-1,7,7,.
COc1ccc(C2=NN(C(=O)CCC(=O)O)C(c3ccc(OC)c(OC)c3)C2)cc1 (configuration not stated),4,25*,21,-1,8
CCc1nc2ccc(C(=O)N(CC)CCN(C)C)cn2c1N(C)Cc1nccs1,.,1,.,2,.
CC(C)c1ccc(NC(=O)C2CC(=O)N(C(C)C)C2)cc1 (configuration not stated),2,-2,8,2,.
O=C(CCCCCN1C(=O)C2C3C=CC(C3)C2C1=O)Nc1ccc(Cl)cc1 (configuration not stated),.,1,.,-4,.
CCc1ccc2c(c1)C(=O)CCC2,.,-10,.,8,.
COc1cc(Cn2cc([C@]34C[C@H]5C(=O)N(C)CC(=O)N5[C@H]3N(S(=O)(=O)c3ccccc3)c3ccccc34)c3ccccc32)cc(OC)c1,.,2,.,.,.
CC1=NN(c2cccc(F)c2)C(=O)/C1=C/c1ccc(N(C)C)cc1,-5,11,4,0,.
COc1ccc(OC)c(C2C(C#N)=C(N)Oc3c2c(C)nn3-c2ccc(C)cc2)c1 (configuration not stated),-4,60*,-7,1,9
CC(C)N(Cc1ccccc1)C(=S)NC(=O)C1(C)CC1(Cl)Cl (configuration not stated),0,25*,24,-5,5
CCOC(=O)c1c(C)[nH]c(C)c1S(=O)(=O)N1c2ccccc2CC1C (configuration not stated),5,55*,-8,6,4
Cc1ccc(OCCOc2cccc3ccc(C)nc23)c([N+](=O)[O-])c1,1,25*,6,0,10
CC1=NN(c2ccc(S(=O)(=O)O)cc2C)C(=O)C1,1,34*,84*,15,38*
Brc1ccc(CN2CCSCC2)cc1,0,-7,-9,3,.
CC(C)CCN(C(=O)c1csnn1)C(C(=O)NC1CCCCC1)c1ccc(F)cc1 (configuration not stated),-5,14,3,0,.
